V-ATPase pH – yeast V-ATPase proton transport regulation by pHLuorin; S. cerevisiae, pHLuorin cytosolic pH fluorescence; response, % at 10 µM; 350,000 compounds, 0.37% hits; in the data active = response mostly above about 7.3%, no sharp cut-off; inactive = mostly below about 5.4%; note: actives read high
XBP1 UPR activ – activators of adaptive arm of unfolded protein response (XBP1). activation, % at 20 µM. CHO-XBP1 luciferase reporter, IRE1-XBP1 UPR activation, luminescence; percent of tunicamycin response, DMSO as zero. AID 463104. 330,000 compounds, 0.33% hits;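 active = versus positive control, 20 µM dose yields 30% or more activation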;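 note: 100% = tunicamycin at 10 µg/mL and 0% = DMSO only wells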
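Material: IRE1-XBP1 luciferase reporter CHO line / Quantity: one thousand reporter cells per well / Buffer or medium: F12 with 10% serum / Compound: 20 µM single concentration, DMSO 1% / Times: 6 h treatment, 37 °C / Detection: Steady-Glo luciferase glow luminescence, 10 min after reagent addition / Benchmarks: tunicamycin high, DMSO low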
CHOP inhibitor – blocks CHOP induction under ER stress; CHO-K1 CHOP-promoter luciferase, tunicamycin-induced, 15-18 h; inhibition, % at 10 µM; 220,000 compounds, 3.8% hits; AID 2732;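 active = compounds that reduced the stress-induced luciferase reporter signal by more than about 70% of percent inhibition, limit read from the data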;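 note: 0% = tunicamycin plus vehicle and 100% = wells without tunicamycin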
CHOP UPR activ – apoptotic UPR (CHOP) activation; CHO-CHOP luciferase reporter, luminescence; percent of tunicamycin response over DMSO baseline; activation, % at 10 µM; 330,000 compounds, 0.34% hits; AID 449763;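 active = at 10 µM dose, activation of 40% or more, normalized to positive control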;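 note: 100% = tunicamycin at 10 µg/mL and 0% = DMSO alone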
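Dosing – one dose, 10 µM in 0.5% DMSO · System – CHO-CHOP cells, stable luciferase reporter of PERK-eIF2a-CHOP signalling · Input – 500 cells/well · Control set – tunicamycin 10 µg/mL final as positive, DMSO-only wells as negative · Timing – 6 h compound treatment, 37 °C · Measure – % activation vs tunicamycin · Technique – luminescence read with Steady-Glo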
TbMetRS inhib – Trypanosoma brucei MetRS inhibition. purified T. brucei MetRS, ATP depletion, Kinase-Glo luminescence. inhibition, % at 11.9 µM. 360,000 compounds, 0.4% hits;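 active = inhibition above a per-plate cutoff of the control wells' mean inhibition plus 3 SD, cut at about 5.5% in these data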;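 note: 0% = DMSO wells median and 100% = median of wells with control inhibitor compound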
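Measured by: Kinase-Glo luciferase luminescence reporting remaining unconsumed ATP. Material: purified T. brucei MetRS enzyme. Doses: 11.9 µM compound single dose, 0.9% DMSO. Medium: HEPES buffer containing pyrophosphatase, BSA, spermine, DTT. Times: 15 min preincubation, 2 h reaction, all 25 °C. Reagent: methionine, ATP and bulk E. coli tRNA.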
V-ATPase pH SP – yeast V-ATPase proton transport regulation. shares compounds with V-ATPase pH. S. cerevisiae pHLuorin cytosolic pH. response, % at 10 µM. 980 compounds, 2% hits. AID 602197; in the data active = response above about 24%;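 note: plate controls were vehicle wells for no effect and positive control wells for full effect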
* hit, by the source's call. The entries come from a sample that favours hits as a whole.

Results for COc1ccc(C(=O)CNc2ccccc2C#N)cc1 ?
V-ATPase pH: 9.3*; XBP1 UPR activ: 3; CHOP inhibitor: -13; CHOP UPR activ: 5; TbMetRS inhib: 0; V-ATPase pH SP: 2

Results for Cc1cccc2nc(-c3cccnc3)c(NCCC(C)C)n12 ?
V-ATPase pH: 12*; XBP1 UPR activ: 1; CHOP inhibitor: 60; CHOP UPR activ: 1; TbMetRS inhib: -1; V-ATPase pH SP: -1

How did COc1ccc(-c2cc(-c3ccccc3)nc3ncnn23)cc1 do in these assays?
V-ATPase pH: 2; XBP1 UPR activ: 5; CHOP inhibitor: 29; CHOP UPR activ: -1; TbMetRS inhib: 0

What do the screens show for `CCNC(=O)C1(C)CCCN(Cc2noc(-c3c(C)noc3C)n2)C1` (stereo not drawn)?
TbMetRS inhib: 0

What do the screens show for `O=C(Nc1cccc(F)c1)c1c(O)c2ccccc2[nH]c1=O`?
V-ATPase pH: 0; XBP1 UPR activ: 0; CHOP UPR activ: 5; TbMetRS inhib: -1

How did CC1CCCN(CCC(=O)c2ccc(Br)cc2)C1 (stereo not drawn) do in these assays?
V-ATPase pH: 8.8*; XBP1 UPR activ: 0; CHOP inhibitor: -35; CHOP UPR activ: -3; TbMetRS inhib: 0; V-ATPase pH SP: 16

Results for Cc1ccc(N=C2NC(=O)/C(=C/C=C/c3ccco3)S2)cc1 ?
V-ATPase pH: -3; CHOP inhibitor: 32; TbMetRS inhib: 3

Results for Cc1ccc(/C=N/NC(=O)Nc2ccccc2)o1 ?
V-ATPase pH: 38*; XBP1 UPR activ: 0; CHOP inhibitor: -28; CHOP UPR activ: 9; TbMetRS inhib: -1; V-ATPase pH SP: 1

Results for Cc1cc(C)c(C#N)c(SCc2ccccc2C)n1 ?
V-ATPase pH: 2; XBP1 UPR activ: -2; CHOP inhibitor: 69; CHOP UPR activ: 1; TbMetRS inhib: -1

Results for CCOc1ccc(NC(=O)CCC(=O)NNC(=O)c2ccco2)cc1 ?
V-ATPase pH: 9.2*; XBP1 UPR activ: -1; CHOP inhibitor: 31; CHOP UPR activ: -1; TbMetRS inhib: 0; V-ATPase pH SP: 3

How did CCOc1ccc(NC(=O)CSc2nc(N3CCOCC3)nc(N3CCOCC3)n2)cc1 do in these assays?
V-ATPase pH: 8.7*; XBP1 UPR activ: 1; CHOP UPR activ: 0; TbMetRS inhib: 0; V-ATPase pH SP: 1

What do the screens show for `O=C(CCN1C(=O)/C(=C\c2cccs2)SC1=S)Nc1ccccn1`?
V-ATPase pH: 6.2*; XBP1 UPR activ: -2; CHOP inhibitor: -8; CHOP UPR activ: 0; TbMetRS inhib: 0; V-ATPase pH SP: -3

Results for CN(C)C(=O)c1cc(C(=O)c2ccc(C(F)(F)F)cc2)c[nH]1 ?
V-ATPase pH: 0; XBP1 UPR activ: 6; CHOP UPR activ: 5; TbMetRS inhib: -1

Results for CC(Sc1nc2ccccc2[nH]1)C(=O)Nc1ccccc1F (stereo not drawn) ?
V-ATPase pH: 1; XBP1 UPR activ: 1; CHOP inhibitor: 20; CHOP UPR activ: 2; TbMetRS inhib: 0

How did CCOC(=O)c1cc2sc(C)cc2n1CC(=O)Nc1ccc2c(c1)OCCO2 do in these assays?
V-ATPase pH: -4; XBP1 UPR activ: -2; CHOP inhibitor: 44; CHOP UPR activ: 1; TbMetRS inhib: 0

How did COc1ccc([N+](=O)[O-])cc1N(CC(=O)N1CCN(Cc2ccccc2)CC1)S(C)(=O)=O do in these assays?
V-ATPase pH: 8.8*; XBP1 UPR activ: -4; CHOP UPR activ: 3; TbMetRS inhib: -1; V-ATPase pH SP: 0

How did COc1ccc(F)cc1S(=O)(=O)NCC(=O)NCc1cc(=O)n(C)c(=O)n1C do in these assays?
V-ATPase pH: 1; XBP1 UPR activ: -3; CHOP UPR activ: -1; TbMetRS inhib: 0

How did CS(=O)(=O)N1CCCC(C(=O)Nc2ccccc2)C1 (stereo not drawn) do in these assays?
V-ATPase pH: 12*; XBP1 UPR activ: -3; CHOP UPR activ: -1; TbMetRS inhib: -2; V-ATPase pH SP: -1

What do the screens show for `CCCCN1CC(COCc2ccccc2)Oc2ccccc2S1(=O)=O` (stereo not drawn)?
V-ATPase pH: -3; XBP1 UPR activ: -2; CHOP UPR activ: 2; TbMetRS inhib: -1

What do the screens show for `c1ccc(COCCCn2cc(-c3ccccc3)nn2)cc1`?
V-ATPase pH: 10*; XBP1 UPR activ: -1; CHOP UPR activ: 0; TbMetRS inhib: 0; V-ATPase pH SP: -2

How did Cc1ccc(F)c(NC(=O)/C(C#N)=C(\O)c2ccc(C(C)(C)C)cc2)c1 do in these assays?
V-ATPase pH: 16*; XBP1 UPR activ: 2; CHOP inhibitor: -3; CHOP UPR activ: 0; TbMetRS inhib: 0; V-ATPase pH SP: 3

Results for CCCn1c(=O)c(C(=O)Nc2ncccc2O)c(O)c2ccccc21 ?
V-ATPase pH: -5; XBP1 UPR activ: -6; CHOP UPR activ: 1; TbMetRS inhib: 0

What do the screens show for `Cn1nnnc1Sc1c(Cl)cccc1[N+](=O)[O-]`?
V-ATPase pH: 7.8*; XBP1 UPR activ: -2; CHOP inhibitor: 25; CHOP UPR activ: -3; TbMetRS inhib: 0; V-ATPase pH SP: 3

How did CCOC(=O)Cn1c(=O)c(-c2ccccc2NC)nc2ccccc21 do in these assays?
V-ATPase pH: -1; XBP1 UPR activ: -3; CHOP inhibitor: 36; CHOP UPR activ: 1; TbMetRS inhib: -1; V-ATPase pH SP: 1

Results for COc1cccc(C2=NOC(C(=O)Nc3ccc(C(C)=O)cc3)C2)c1 (stereo not drawn) ?
V-ATPase pH: 13*; XBP1 UPR activ: 5; CHOP inhibitor: 43; CHOP UPR activ: 4; TbMetRS inhib: -1; V-ATPase pH SP: 4

How did O=C(c1cc(COc2ccc3ncccc3c2)on1)N1CCC(O)CC1 do in these assays?
V-ATPase pH: 0; XBP1 UPR activ: 0; CHOP inhibitor: 22; CHOP UPR activ: 2; TbMetRS inhib: 0

What do the screens show for `CC(=O)Oc1ccccc1Cn1c(C)c(C(=O)NCCC#N)sc1=O`?
TbMetRS inhib: -1

Results for CCS(=O)(=O)CCSC1OC(COC(C)=O)C(OC(C)=O)C(OC(C)=O)C1OC(C)=O (stereo not drawn) ?
V-ATPase pH: -1; XBP1 UPR activ: -1; CHOP inhibitor: 26; CHOP UPR activ: 0; TbMetRS inhib: 0

How did O=[N+]([O-])c1ccc(C2CNC(c3ccccc3)O2)cc1 (stereo not drawn) do in these assays?
V-ATPase pH: 7.1*; XBP1 UPR activ: 1; CHOP inhibitor: -5; CHOP UPR activ: 0; TbMetRS inhib: 0; V-ATPase pH SP: 4

What do the screens show for `COc1ccc(-c2csc(C(C)(NC(C)=O)c3ccccc3)n2)cc1` (stereo not drawn)?
TbMetRS inhib: 0
